Test results published in ChEMBL document CHEMBL1156332, “Polysubstituted pyrazoles, part 6. Synthesis of some 1-(4-chlorophenyl)-4-hydroxy-1H-pyrazol-3-carbonyl derivatives linked to nitrogenous heterocyclic ring systems as potential antitumor agents” (2010).

How the values were obtained:
Assay type in all cases: functional
UACC-62 = assay: Growth inhibition of human UACC62 cells after 48 hrs by sulforhodamine B assay; settings: UACC-62, 48 h
In short: (§1)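 Adherent lines plated and held 24 h at 37 °C, 5% CO2, 100% humidity; time-zero plates TCA-fixed at drug addition. Drugs from DMSO stocks were made into five concentrations by 10-fold or half-log serial dilution and applied for 48 h continuous exposure. Cells were fixed with cold TCA (10% final) for 60 min at 4 °C, then stained with 0.4% SRB in 1% acetic acid for 10 min. Dye was solubilized in 10 mM Tris base and read at 515 nm. GI50 was taken from log concentration–growth curves.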

IGROV-1 = assay: Growth inhibition of human IGROV1 cells after 48 hrs by sulforhodamine B assay; settings: IGROV-1, 48 h
In short: (§2)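 NCI 60-line panel, five concentrations (0.01–100 µM) from DMSO stock diluted in medium with gentamicin. Cells were plated 24 h before dosing, with time-zero plates fixed at drug addition, then exposed 48 h at 37 °C, 5% CO₂. Adherent cells were fixed with cold TCA (10% final) and suspension cells with 16% TCA. Staining used 0.4% SRB, solubilised in 10 mM Tris and read at 515 nm. GI₅₀ was taken from log concentration–% growth curves.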

MDA-MB-435 = assay: Growth inhibition of human MDA-MB-435 cells after 48 hrs by sulforhodamine B assay; settings: MDA-MB-435, 48 h; in short: as §2
OVCAR-3 = assay: Growth inhibition of human OVCAR-3 cells after 48 hrs by sulforhodamine B assay; settings: OVCAR-3, 48 h; in short: as §2
[1] = Cytotoxicity against human lung cancer cells after 48 hrs by sulforhodamine B assay; settings: Cancer cell lines
In short: (§3)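 NCI five-dose screen: about 60 human tumour lines grouped into nine subpanels were plated and incubated 24 h before dosing. Compounds went in as DMSO stock and were diluted in medium to five final concentrations (0.01–100 µM). Exposure was 48 h continuous at 37 °C, 5% CO₂, followed by TCA fixation and SRB staining read at 515 nm. Per-line GI₅₀, TGI and LC₅₀ came from log concentration–% growth curves, averaged per subpanel as MG-MID.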

NCI-H460 = assay: Growth inhibition of human NCI-H460 cells after 48 hrs by sulforhodamine B assay; settings: NCI-H460, 48 h; in short: as §2
HOP-62 = assay: Growth inhibition of human HOP62 cells after 48 hrs by sulforhodamine B assay; settings: HOP-62, 48 h; in short: as §2
[2] = Cytotoxicity against human renal cancer cells after 48 hrs by sulforhodamine B assay; settings: Cancer cell lines; in short: as §3
OVCAR-4 = assay: Growth inhibition of human OVCAR4 cells after 48 hrs by sulforhodamine B assay; settings: OVCAR-4, 48 h; in short: as §2
[3] = Cytotoxicity against human leukemia cells after 48 hrs by sulforhodamine B assay; settings: Leukemia cell; in short: as §3
MCF7 = assay: Growth inhibition of human MCF7 cells after 48 hrs by sulforhodamine B assay; settings: MCF7, 48 h; in short: as §2
M14 = assay: Growth inhibition of human M14 cells after 48 hrs by sulforhodamine B assay; settings: M14, 48 h; in short: as §2
SF-539 = assay: Growth inhibition of human SF539 cells after 48 hrs by sulforhodamine B assay; settings: SF-539, 48 h; in short: as §1
SF-268 = assay: Growth inhibition of human SF268 cells after 48 hrs by sulforhodamine B assay; settings: SF-268, 48 h; in short: as §2
KM12 = assay: Growth inhibition of human KM12 cells after 48 hrs by sulforhodamine B assay; settings: KM12, 48 h; in short: as §2
HCT-15 = assay: Growth inhibition of human HCT15 cells after 48 hrs by sulforhodamine B assay; settings: HCT-15, 48 h; in short: as §2
[4] = Cytotoxicity against human breast cancer cells after 48 hrs by sulforhodamine B assay; settings: Cancer cell lines; in short: as §3
MDA-MB-468 = assay: Growth inhibition of human MDA-MB-468 cells after 48 hrs by sulforhodamine B assay; settings: MDA-MB-468, 48 h; in short: as §2
SNB-19 = assay: Growth inhibition of human SNB19 cells after 48 hrs by sulforhodamine B assay; settings: SNB-19, 48 h; in short: as §1
OVCAR-5 = assay: Growth inhibition of human OVCAR5 cells after 48 hrs by sulforhodamine B assay; settings: OVCAR-5, 48 h; in short: as §2
ACHN = assay: Growth inhibition of human ACHN cells after 48 hrs by sulforhodamine B assay; in short: as §2
[5] = Growth inhibition of human Hs 578T cells after 48 hrs by sulforhodamine B assay; in short: as §2
SNB-75 = assay: Growth inhibition of human SNB75 cells after 48 hrs by sulforhodamine B assay; settings: SNB-75, 48 h; in short: as §1
OVCAR-8 = assay: Growth inhibition of human OVCAR8 cells after 48 hrs by sulforhodamine B assay; settings: OVCAR-8, 48 h; in short: as §2
786-0 = assay: Growth inhibition of human 786-0 cells after 48 hrs by sulforhodamine B assay; settings: 786-0, 48 h; in short: as §2
SK-OV-3 = assay: Growth inhibition of human SKOV3 cells after 48 hrs by sulforhodamine B assay; settings: SK-OV-3, 48 h; in short: as §1
SW-620 = assay: Growth inhibition of human SW620 cells after 48 hrs by sulforhodamine B assay; settings: SW-620, 48 h; in short: as §1
HOP-92 = assay: Growth inhibition of human HOP92 cells after 48 hrs by sulforhodamine B assay; settings: HOP-92, 48 h; in short: as §2
K562 = assay: Growth inhibition of human K562 cells after 48 hrs by sulforhodamine B assay; settings: K562, 48 h; in short: as §2
DU-145 = assay: Growth inhibition of human DU145 cells after 48 hrs by sulforhodamine B assay; settings: DU-145, 48 h; in short: as §2
SN12C = assay: Growth inhibition of human SN12C cells after 48 hrs by sulforhodamine B assay; in short: as §1
NCI-H226 = assay: Growth inhibition of human NCI-H226 cells after 48 hrs by sulforhodamine B assay; settings: NCI-H226, 48 h; in short: as §2
NCI/ADR-RES = assay: Growth inhibition of human NCI/ADR-RES cells after 48 hrs by sulforhodamine B assay; in short: as §2
HT-29 = assay: Growth inhibition of human HT-29 cells after 48 hrs by sulforhodamine B assay; settings: HT-29, 48 h; in short: as §2
U-251 = assay: Growth inhibition of human U251 cells after 48 hrs by sulforhodamine B assay; settings: U-251, 48 h; in short: as §1
[6] = Cytotoxicity against human prostate cancer cells after 48 hrs by sulforhodamine B assay; settings: Cancer cell lines; in short: as §3
TK-10 = assay: Growth inhibition of human TK10 cells after 48 hrs by sulforhodamine B assay; settings: TK-10, 48 h; in short: as §1
UACC-257 = assay: Growth inhibition of human UACC257 cells after 48 hrs by sulforhodamine B assay; settings: UACC-257, 48 h; in short: as §1
[7] = Cytotoxicity against human colon cancer cells after 48 hrs by sulforhodamine B assay; settings: Cancer cell lines; in short: as §3
RPMI-8226 = assay: Growth inhibition of human RPMI8226 cells after 48 hrs by sulforhodamine B assay; settings: RPMI-8226, 48 h; in short: as §2
HCT-116 = assay: Growth inhibition of human HCT116 cells after 48 hrs by sulforhodamine B assay; settings: HCT-116, 48 h; in short: as §2

N#Cc1cnn(C(=O)c2nn(-c3ccc(Cl)cc3)cc2O)c1N
GI50 (UACC-62): 300 nM | GI50 (IGROV-1): 360 nM | GI50 (MDA-MB-435): 290 nM | GI50 (OVCAR-3): 550 nM | GI50 [1]: 320 nM | LC50 (concentration causing 50% net cell kill) [1]: 69400 nM | TGI [1]: 10800 nM | GI50 (NCI-H460): 190 nM | GI50 (HOP-62): 340 nM | GI50 [2]: 360 nM | LC50 [2]: 75000 nM | TGI [2]: 8990 nM | GI50 (OVCAR-4): 460 nM | GI50 [3]: 270 nM | LC50 (concentration killing 50% of cells) [3]: 44300 nM | TGI [3]: 3230 nM | GI50 (MCF7): 360 nM | GI50 (M14): 480 nM | GI50 (SF-539): 320 nM | GI50 (SF-268): 460 nM | GI50 (KM12): 380 nM | GI50 (HCT-15): 340 nM | GI50 [4]: 430 nM | LC50 [4]: 64300 nM | TGI [4]: 14400 nM | GI50 (MDA-MB-468): 950 nM | GI50 (SNB-19): 450 nM | GI50 (OVCAR-5): 640 nM | GI50 (ACHN): 320 nM | GI50 [5]: 190 nM | GI50 (SNB-75): 250 nM | GI50 (OVCAR-8): 480 nM | GI50 (786-0): 660 nM | GI50 (SK-OV-3): 520 nM | GI50 (SW-620): 520 nM | GI50 (HOP-92): 400 nM | GI50 (K562): 250 nM | GI50 (DU-145): 570 nM | GI50 (SN12C): 350 nM | GI50 (NCI-H226): 370 nM | GI50 (NCI/ADR-RES): 370 nM | GI50 (HT-29): 1190 nM | GI50 (U-251): 290 nM | GI50 [6]: 450 nM | TGI [6]: 13400 nM | GI50 (TK-10): 280 nM | GI50 (UACC-257): 560 nM | GI50 [7]: 610 nM | TGI [7]: 12600 nM | CC50 ([7]; read-out: LC50 (the source's name)): 64300 nM | GI50 (RPMI-8226): 210 nM | GI50 (HCT-116): 260 nM
